Measurements pooled from the literature.
Protocols differ between the studies behind these lines.
Target: Serine/threonine-protein kinase ULK2 (ULK2, Homo sapiens, UniProt Q8IYT8)

SMILES | assay | test system | conditions | measurement | value
C[C@@H](c1cccc(C#N)c1)n1cc(Cl)cc(C(N)=O)c1=N | cell-free assay, competition with immobilised ligand |  | 1 µM | remaining binding | 89%
Cc1ccc(C(=O)Nc2ccc(CN3CCN(C)CC3)c(C(F)(F)F)c2)cc1C#Cc1cnc2cccnn12 | enzyme activity, inhibitor |  | 23.5 nM | remaining activity | 94%
CCCOc1ccc([C@@H]2[C@@H](C(=O)O)[C@H](c3ccc4c(c3)OCO4)CN2CC(=O)Nc2c(CC)cccc2CC)cc1 | cell-free assay, competition with immobilised ligand |  | 1 µM | remaining binding | 76%
C=CC(=O)Nc1cc(Nc2nccc(Nc3cc(Cl)c(F)cc3C(C)(C)O)n2)c(OC)cc1N1CC[C@@H](N(C)C)C1 | enzyme activity, inhibitor |  | 1 µM | inhibition | -2%
CN1CCN(c2cnc3c(C4CCN(C(=O)c5ccc(OC(F)(F)F)cc5N)CC4)ncnc3c2)CC1 | cell-free assay, competition with immobilised ligand |  | 1 µM | remaining binding | 100%
CCN1CCN(Cc2ccc(NC(=O)c3ccc(C)c(Oc4ccnc5[nH]ccc45)c3)cc2C(F)(F)F)CC1 | target engagement in cells, inhibitor, chemoproteomics | Huh-7 | 10 µM | inhibition | -13.4%
COc1cc(Cl)c(C(=O)N[C@@H](CN[C@H]2CC[C@@H](N)CC2)Cc2ccc(C#N)cc2)cc1-c1ccc(CN[C@H](C)c2ccc(C)cc2)o1 | enzyme activity, inhibitor |  | 1 µM | remaining activity | 94%
O=C(Nc1cnn(-c2csc(C(=O)NC3COC3)c2)c1)Nc1ccccc1Cl | enzyme activity, inhibitor |  | 5 µM | remaining activity | 196%
O=C1NC(=O)c2cc(Nc3ccc(F)cc3)c(Nc3ccc(F)cc3)cc21 | cell-free assay |  | 0.5 µM | remaining signal | 84.7%
O=C(CSc1nc2nccnc2c(=O)n1CCc1ccccc1)Nc1nccs1 | enzyme activity, inhibitor |  | 10 µM | inhibition | 2%
CC(C)(O)[C@H]1CC[C@H](Nc2ccc3ncc(-c4cccc(C(F)(F)F)c4)n3n2)CC1 | enzyme activity, inhibitor |  | 1 µM | remaining activity | 97.9%
COc1cc2c(Nc3ccc(Br)cc3F)ncnc2cc1OCC1CCN(C)CC1 | cell-free assay |  | 0.5 µM | remaining signal | 108%
Cc1ccc(NC(=O)c2ccc(C)c(C(F)(F)F)c2)cc1C#Cc1nn(C2CCC(O)CC2)c2ncnc(N)c12 (stereo not shown) | cell-free assay |  | 10 µM | remaining signal | 100%
COc1cc(/C=C/C(=O)CC(=O)/C=C/c2ccc(O)c(OC)c2)ccc1O | enzyme activity, inhibitor |  | 1 µM | activity vs control | 105%
CNC(=O)Nc1ccc2c(c1)[C@@]1(CC2)OC(=O)N(CC(=O)N(Cc2ccc(F)cc2)[C@@H](C)C(F)(F)F)C1=O | cell-free assay, competition with immobilised ligand |  | 1 µM | remaining binding | 100%
CCCS(=O)(=O)Nc1ccc(F)c(C(=O)c2c[nH]c3ncc(-c4ccc(Cl)cc4)cc23)c1F | enzyme activity, inhibitor |  | 1 µM | inhibition | < 10%
O=C(NCc1ncc(C(F)(F)F)cc1Cl)c1ccc2c(c1)C1(CCS(=O)(=O)CC1)[C@H](C1CC1)N2S(=O)(=O)c1ccc(F)cc1 | cell-free assay, competition with immobilised ligand |  | 1 µM | remaining binding | 58%
FC(F)(F)Oc1cccc(-c2cnc3ccc(-c4ccncc4)nn23)c1 | enzyme activity, inhibitor, radiometric |  | 1 µM | activity vs control | 110%
CC(=O)N1CCC(c2ccc(C(=O)NC3=NCCN3)cc2C(F)(F)F)CC1 | cell-free assay, competition with immobilised ligand |  | 1 µM | remaining binding | 82%
O=C1Nc2ccc(Cl)cc2C1=Cc1cc(Cl)c(O)c(Cl)c1 | cell-free assay |  | 0.5 µM | remaining signal | 101%
CN1CC(Oc2cnc(C#N)cc2-c2ccn3nc(NC(=O)C4CC4)cc3c2)C1 | enzyme activity, inhibitor |  | 1 µM | inhibition | 8%
C[C@@]1(Cc2ccc(C#N)cc2)C(=O)N(c2cc(Cl)cc(Cl)c2)c2ncc(C(=O)NC3(c4nc(C5CCC5)no4)CC3)n21 | cell-free assay, competition with immobilised ligand |  | 1 µM | remaining binding | 100%
